From ChEMBL document CHEMBL1212832, “Antiprotozoal steroidal saponins from the marine sponge Pandaros acanthifolium” (J Nat Prod, 2010)
The source made the active and inactive calls. No cut-off for these calls is given here.

Assays:
Plasmodium falciparum = test: Antimalarial activity against chloroquine and pyrimethamine-resistant Plasmodium falciparum K1 assessed as inhibition of [3H]hypoxanthine incorporation after 48 hrs by scintillation counting; type: functional, organism-based
Procedure, shortened: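 K1 strain (chloroquine- and pyrimethamine-resistant) cultured in RPMI 1640 with 5% Albumax II, 0.2% w/v glucose, 0.03% L-glutamine. Two-fold dilution series from DMSO stocks, final DMSO ≤0.25%. 48 h at 37 °C, then 0.1 µCi [3H]-hypoxanthine added and incubated 24 h more. Freeze-stopped at -80 °C, harvested onto glass fiber filters, scintillation counted. IC50 calculated. Chloroquine as standard.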

[1] = molecular target: T1, 3-oxoacyl-acyl-carrier protein reductase (Plasmodium falciparum) (UniProt Q965D6); test: Inhibition of Plasmodium falciparum recombinant FabG at 20 ug/mL by spectrophotometric analysis
T1 sequence (whole entry): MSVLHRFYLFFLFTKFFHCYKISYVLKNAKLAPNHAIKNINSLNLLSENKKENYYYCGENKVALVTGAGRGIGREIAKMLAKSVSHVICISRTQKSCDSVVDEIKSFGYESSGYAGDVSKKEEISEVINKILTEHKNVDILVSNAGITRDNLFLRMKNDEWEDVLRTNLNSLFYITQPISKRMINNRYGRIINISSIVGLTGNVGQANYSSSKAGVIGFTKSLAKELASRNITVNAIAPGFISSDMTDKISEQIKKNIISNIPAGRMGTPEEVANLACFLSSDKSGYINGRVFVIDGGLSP

[2] = Inhibition of Plasmodium falciparum recombinant FabI at 20 ug/mL by spectrophotometric analysis
L6 = test: Cytotoxicity against rat L6 cells after 72 hrs by Alamar blue assay; type: cell-based; details: l6, 72 h
Procedure, shortened: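 4 × 10^4 L6 cells per well in RPMI 1640 with 10% FBS and L-glutamine, exposed 72 h to seven 3-fold dilutions (90–0.12 µg/mL). Resazurin (Alamar Blue) added for 2 h, fluorescence read at ex 536/em 588 nm.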

[3] = tested on: Trypanosoma brucei rhodesiense; test: Trypanocidal activity against Trypanosoma brucei rhodesiense STIB 900 after 72 hrs; type: functional, organism-based; details: STIB 900, 72 h
Procedure, shortened: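 Bloodstream forms (10^4 per well) in MEM with 25 mM HEPES, extra glucose, non-essential amino acids, 2-mercaptoethanol, pyruvate and 15% heat-inactivated horse serum; seven 3-fold dilutions from 90 to 0.12 µg/mL, 72 h at 37 °C, 5% CO2. Resazurin added for 2–4 h, fluorescence at ex 536/em 588 nm; melarsoprol as standard.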

[4] = molecular target: T2, Fatty acid synthase (Plasmodium falciparum) (UniProt Q965D7); test: Inhibition of Plasmodium falciparum recombinant FabZ at 20 ug/mL by spectrophotometric analysis
T2 sequence (whole entry): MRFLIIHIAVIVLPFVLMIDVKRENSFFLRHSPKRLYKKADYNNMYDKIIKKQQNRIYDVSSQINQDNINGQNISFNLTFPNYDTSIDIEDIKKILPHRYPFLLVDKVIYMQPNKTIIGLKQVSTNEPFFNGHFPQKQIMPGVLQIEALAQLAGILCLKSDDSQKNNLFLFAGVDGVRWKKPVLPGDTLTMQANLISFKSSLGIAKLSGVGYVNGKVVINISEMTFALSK

Trypanosoma cruzi = test: Trypanocidal activity against trypomastigote form of Trypanosoma cruzi Tulahuen infected in rat L6 cells after 96 hrs; type: functional, organism-based; details: L6, 96 h
Procedure, shortened: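 L6 cells seeded at 2000 per well in RPMI 1640 with 10% FBS, 2 mM L-glutamine; after 24 h, 5000 trypomastigotes of the LacZ-expressing C2C4 line added. After 48 h, medium replaced with seven 3-fold dilutions (90–0.12 µg/mL) for 96 h.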

Leishmania donovani [5] = test: Antileishmanial activity against Leishmania donovani (MHOM/ET/67/L82) amastigotes after 72 hrs; type: functional, organism-based; details: MHOM/ET/67/L82, 72 h
Leishmania donovani [6] = test: Ratio of miltefosine IC50 to compound IC50 for Leishmania donovani (MHOM/ET/67/L82) amastigotes

Row | Structure (SMILES) | IC50 (Plasmodium falciparum) [µM] | Activity [1] | Activity [2] | Activity (L6) [µM] | IC50 [3] [µM] | Activity [4] | IC50 (Trypanosoma cruzi) [µM] | IC50 (Leishmania donovani [5]) [µM] | Ratio IC50 (Leishmania donovani [6])
1 | CC[C@@H](C(=O)C[C@@H](C)C1=C(O)C(=O)[C@@H]2C3=CC[C@H]4C[C@@H](O[C@@H]5O[C@H](C(=O)OC)[C@@H](O)[C@H](O[C@@H]6OC[C@@H](O)[C@H](O)[C@H]6O)[C@H]5O)CC[C@]4(C)[C@H]3CC[C@]12C)C(C)C [METHYL ESTER PANDAROSIDE G] | 0.39 | inactive | inactive | 0.22 | 0.038 | inactive | 0.77 | 0.051 | 10
2 | CC[C@@H](C(=O)C[C@@H](C)C1=C(O)C(=O)[C@@H]2[C@@H]3CC[C@H]4C[C@@H](O[C@@H]5O[C@H](C(=O)O)[C@@H](O)[C@H](O[C@@H]6OC[C@@H](O)[C@H](O)[C@H]6O)[C@H]5O)CC[C@]4(C)[C@H]3CC[C@]12C)C(C)C [PANDAROSIDE H] | 22.8 | inactive | inactive | > 120 | 68.4 | inactive | > 120 | 46.7 | 
3 | CC[C@@H](C(=O)C[C@@H](C)C1=C(O)C(=O)[C@@H]2[C@@H]3CC[C@H]4C[C@@H](O[C@@H]5O[C@H](C(=O)O)[C@@H](O[C@H]6O[C@H](C)[C@@H](O)[C@H](O)[C@@H]6O)[C@H](O)[C@H]5O)CC[C@]4(C)[C@H]3CC[C@]12C)C(C)C [PANDAROSIDE I] | > 25 | inactive | inactive | > 120 | 19.2 | inactive | 70.8 | 36 | 
